Test results reported in ChEMBL document CHEMBL4251757 (J Med Chem, 2018).
Blank lines part the entries; values can stand above or below the molecule they belong to.

Key:
Oxoeicosanoid receptor 1 [1] = biological target: T1, Oxoeicosanoid receptor 1 (Homo sapiens, UniProt Q8TDS5); assay: Antagonist activity at OXE receptor in human neutrophils assessed as inhibition of 5-oxo-ETE-induced calcium mobilization incubated for 2 mins followed by 5-oxo-ETE addition by fluorescence assay; type: functional
In short: (§1)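 Human neutrophils were isolated from healthy donors by dextran sedimentation and Ficoll-Paque centrifugation, then loaded with indo-1. Fluorescence was read at 37 °C in a stirred cuvette. Antagonist was added at various concentrations; 2 min later 5-oxo-ETE (10 nM) was added. Digitonin (final 0.1%) followed 1 min later to give maximal fluorescence.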

[2] = Plasma concentration in cynomolgus monkey at 30 mg/kg administered as oral gavage measured after 1 hr by RP-HPLC analysis; type: ADME, organism-based, Macaca fascicularis
In short: (§2)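 Female cynomolgus monkeys (2.5–3.5 kg). Compound dissolved in EtOH at 75 mg/mL, diluted in 10 volumes of 20 mM NaHCO3 pH 8.0 (9.1% EtOH) and given by oral gavage; 4.4 mL/kg for 30 mg/kg, 2.2 mL/kg for lower doses. Blood drawn into heparin pre-dose and at 0.5, 1, 2, 4, 8, 12, 24 h, sometimes 3 and 7 days. Plasma diluted with 2 volumes MeOH plus internal standard, then RP-HPLC.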

[3] = Half life in cynomolgus monkey plasma at 30 mg/kg administered via oral gavage by RP-HPLC analysis; type: ADME, organism-based, Macaca fascicularis; in short: as §2
[4] = AUC (0 to 24 hrs) in cynomolgus monkey plasma at 30 mg/kg administered via oral gavage by RP-HPLC analysis; type: ADME, organism-based, Macaca fascicularis; set-up: dose 30 mg/kg, time < 24 hr, route oral; in short: as §2
[5] = Plasma concentration in cynomolgus monkey at 30 mg/kg administered as oral gavage measured after 8 hrs by RP-HPLC analysis; type: ADME, organism-based, Macaca fascicularis; in short: as §2
[6] = Tmax in cynomolgus monkey plasma at 30 mg/kg administered via oral gavage by RP-HPLC analysis; type: ADME, organism-based, Macaca fascicularis; in short: as §2
[7] = Cmax in cynomolgus monkey plasma at 30 mg/kg administered via oral gavage by RP-HPLC analysis; type: ADME, organism-based, Macaca fascicularis; set-up: dose 30 mg/kg, route oral; in short: as §2
Oxoeicosanoid receptor 1 [8] = biological target: T1, Oxoeicosanoid receptor 1; assay: Antagonist activity at OXE receptor in human neutrophils assessed as inhibition of 5-oxo-ETE-induced calcium mobilization incubated for 2 mins followed by 5-oxo-ETE addition measured after 1 min by fluorescence assay; type: functional; in short: as §1
[9] = Plasma concentration in cynomolgus monkey at 30 mg/kg administered via oral gavage after 3 days by RP-HPLC analysis; type: ADME, organism-based, Macaca fascicularis; in short: as §2
[10] = Plasma concentration in cynomolgus monkey at 30 mg/kg administered via oral gavage after 7 days by RP-HPLC analysis; type: ADME, organism-based, Macaca fascicularis; in short: as §2
[11] = Drug level in cynomolgus monkey plasma treated with 30 mg/kg 5-(5-Chloro-1-methyl-2-(6-phenylhexyl)-1H-indol-3-yl)-3-methyl-5-oxopentanoic Acid administered via oral gavage assessed as compound formation after 12 hrs by RP-HPLC analysis; type: ADME, organism-based, Macaca fascicularis; details: in vivo
In short: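 Monkeys received 30 mg/kg by oral gavage in EtOH/20 mM NaHCO3 pH 8.0 vehicle. A plasma extract taken 12 h later was run by RP-HPLC on a C18 column (4 µm, 3.9 x 150 mm) with a 15-min gradient of 70–100% MeOH in H2O, both containing 0.02% HOAc. The tetramethylene analog served as internal standard.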

T1 sequence (Q8TDS5 whole entry): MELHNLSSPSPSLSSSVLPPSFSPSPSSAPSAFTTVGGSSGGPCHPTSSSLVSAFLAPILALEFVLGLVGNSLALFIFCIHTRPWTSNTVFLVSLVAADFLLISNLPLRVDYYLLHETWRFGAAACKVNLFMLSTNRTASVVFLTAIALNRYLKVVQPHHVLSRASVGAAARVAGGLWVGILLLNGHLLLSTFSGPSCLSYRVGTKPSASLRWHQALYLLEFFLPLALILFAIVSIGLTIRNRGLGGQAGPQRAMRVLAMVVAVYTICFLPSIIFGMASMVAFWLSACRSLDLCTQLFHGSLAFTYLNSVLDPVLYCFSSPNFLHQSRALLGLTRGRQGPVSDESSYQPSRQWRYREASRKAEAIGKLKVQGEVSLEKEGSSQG

Structure (SMILES): CCCCC/C=C\C[C@H](O)/C=C/C=C\C=C\C(=O)CCCC(=O)O
IC50 (Oxoeicosanoid receptor 1 [1]): 500 nM

Structure (SMILES): CCCCCCc1c(C(=O)C[C@H](C)CC(=O)O)c2cc(Cl)ccc2n1C
concentration at 1 h [2]: 36000 nM
half-life [3]: 1.6 h
AUC(0-t) at 24 h [4]: 100 µM·h
concentration at 8 h [5]: 1600 nM
Tmax [6]: 1 h
Cmax [7]: 36000 nM

Structure (SMILES): C[C@@H](CC(=O)O)CC(=O)c1c([C@@H](O)CCCCCc2ccccc2)n(C)c2ccc(Cl)cc12
IC50 (Oxoeicosanoid receptor 1 [8]): 120 nM

Structure (SMILES): CC(CC(=O)O)CC(=O)c1c(CCCCCC(F)(F)F)n(C)c2ccc(Cl)cc12 (stereo unspecified)
IC50 (Oxoeicosanoid receptor 1 [8]): 38 nM

Structure (SMILES): C[C@H](CC(=O)O)CC(=O)c1c([C@@H](O)CCCCCc2ccccc2)n(C)c2ccc(Cl)cc12
IC50 (Oxoeicosanoid receptor 1 [8]): 0.38 to 0.69 nM
concentration at 72 h [9]: 1500 nM
concentration at 168 h [10]: 200 nM
Drug uptake [11]: Active

Other lines, results leading:

IC50 (Oxoeicosanoid receptor 1 [8]): 12 nM
Structure (SMILES): CC(CC(=O)O)CC(=O)n1c(CCCCCCc2ccccc2)cc2ccc(Cl)cc21 (stereo unspecified)

IC50 (Oxoeicosanoid receptor 1 [8]): 210 nM
Structure (SMILES): CC(CC(=O)O)CC(=O)n1c(CCCc2ccccc2)cc2ccc(Cl)cc21 (stereo unspecified)

Drug uptake [11]: Active
Structure (SMILES): CC(CC(=O)O)CC(=O)c1c(C(O)CCCCCc2ccccc2)n(C)c2ccc(Cl)cc12 (stereo unspecified)
